{"source": "ChEMBL document CHEMBL1926550", "about": "“Synthesis and antibacterial activity of naphthyridone derivatives containing mono/difluoro-methyloxime pyrrolidine scaffolds” (2012)"}
{"test_system": "Klebsiella pneumoniae", "experiment": "Antibacterial activity against Klebsiella pneumoniae 10-3 after 18 hrs by two fold serial dilution method", "type": "functional", "settings": "10-3, 18 h", "procedure,_shortened": "(§1)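 Agar two-fold serial dilution in melted Mueller-Hinton agar, final concentrations 128 down to 0.008 μg/mL. Plates inoculated with 10⁴ cfu and incubated at 35 °C for 18 h. MIC taken as the lowest concentration giving no visible growth on the plate.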", "units": {"MIC": "µg/mL"}}
{"compound": "CC1(CN)CN(c2nc3c(cc2F)c(=O)c(C(=O)O)cn3C2CC2)C/C1=N\\OCF", "note": "(racemic)", "MIC": 0.125}
{"test_system": "Enterococcus faecium", "experiment": "Antibacterial activity against Enterococcus faecium 09-1 after 18 hrs by two fold serial dilution method", "type": "functional", "settings": "09-1, 18 h", "procedure,_shortened": "as §1", "units": {"MIC": "µg/mL"}}
{"compound": "CC1(CN)CN(c2nc3c(cc2F)c(=O)c(C(=O)O)cn3C2CC2)C/C1=N\\OCF", "note": "(racemic)", "MIC": 16}
{"test_system": "Staphylococcus epidermidis", "experiment": "Antibacterial activity against methicillin-sensitive Staphylococcus epidermidis 10-2 after 18 hrs by two fold serial dilution method", "type": "functional", "settings": "10-2, 18 h", "procedure,_shortened": "as §1", "units": {"MIC": "µg/mL"}}
{"compound": "CC1(CN)CN(c2nc3c(cc2F)c(=O)c(C(=O)O)cn3C2CC2)C/C1=N\\OCF", "note": "(racemic)", "MIC": 64}
{"test_system": "Pseudomonas aeruginosa", "experiment": "Antibacterial activity against Pseudomonas aeruginosa 10-1 after 18 hrs by two fold serial dilution method", "type": "functional", "settings": "10-1, 18 h", "procedure,_shortened": "as §1", "units": {"MIC": "µg/mL"}}
{"compound": "CC1(CN)CN(c2nc3c(cc2F)c(=O)c(C(=O)O)cn3C2CC2)C/C1=N\\OCF", "note": "(racemic)", "MIC": 0.008}
{"test_system": "Klebsiella pneumoniae", "experiment": "Antibacterial activity against Klebsiella pneumoniae 09-2 after 18 hrs by two fold serial dilution method", "type": "functional", "settings": "09-2, 18 h", "procedure,_shortened": "as §1", "units": {"MIC": "µg/mL"}}
{"compound": "CC1(CN)CN(c2nc3c(cc2F)c(=O)c(C(=O)O)cn3C2CC2)C/C1=N\\OCF", "note": "(racemic)", "MIC": 128}
{"test_system": "Enterococcus faecium", "experiment": "Antibacterial activity against Enterococcus faecium 09-5 after 18 hrs by two fold serial dilution method", "type": "functional", "settings": "09-5, 18 h", "procedure,_shortened": "as §1", "units": {"MIC": "µg/mL"}}
{"compound": "CC1(CN)CN(c2nc3c(cc2F)c(=O)c(C(=O)O)cn3C2CC2)C/C1=N\\OCF", "note": "(racemic)", "MIC": 16}
{"test_system": "Escherichia coli", "experiment": "Antibacterial activity against Escherichia coli 10-1 after 18 hrs by two fold serial dilution method", "type": "functional", "settings": "10-1, 18 h", "procedure,_shortened": "as §1", "units": {"MIC": "µg/mL"}}
{"compound": "CC1(CN)CN(c2nc3c(cc2F)c(=O)c(C(=O)O)cn3C2CC2)C/C1=N\\OCF", "note": "(racemic)", "MIC": 64}
{"test_system": "Staphylococcus aureus", "experiment": "Antibacterial activity against methicillin-sensitive Staphylococcus aureus 10-5 after 18 hrs by two fold serial dilution method", "type": "functional", "settings": "10-5, 18 h", "procedure,_shortened": "as §1", "units": {"MIC": "µg/mL"}}
{"compound": "CC1(CN)CN(c2nc3c(cc2F)c(=O)c(C(=O)O)cn3C2CC2)C/C1=N\\OCF", "note": "(racemic)", "MIC": 0.03}
{"test_system": "Escherichia coli", "experiment": "Antibacterial activity against Escherichia coli 10-3 after 18 hrs by two fold serial dilution method", "type": "functional", "settings": "10-3, 18 h", "procedure,_shortened": "as §1", "units": {"MIC": "µg/mL"}}
{"compound": "CC1(CN)CN(c2nc3c(cc2F)c(=O)c(C(=O)O)cn3C2CC2)C/C1=N\\OCF", "note": "(racemic)", "MIC": 32}
{"test_system": "Enterococcus faecium", "experiment": "Antibacterial activity against Enterococcus faecium 09-6 after 18 hrs by two fold serial dilution method", "type": "functional", "settings": "09-6, 18 h", "procedure,_shortened": "as §1", "units": {"MIC": "µg/mL"}}
{"compound": "CC1(CN)CN(c2nc3c(cc2F)c(=O)c(C(=O)O)cn3C2CC2)C/C1=N\\OCF", "note": "(racemic)", "MIC": 0.06}
{"test_system": "Enterococcus faecium", "experiment": "Antibacterial activity against Enterococcus faecium 09-4 after 18 hrs by two fold serial dilution method", "type": "functional", "settings": "09-4, 18 h", "procedure,_shortened": "as §1", "units": {"MIC": "µg/mL"}}
{"compound": "CC1(CN)CN(c2nc3c(cc2F)c(=O)c(C(=O)O)cn3C2CC2)C/C1=N\\OCF", "note": "(racemic)", "MIC": 0.06}
{"test_system": "Enterococcus faecalis", "experiment": "Ratio of ciprofloxacin MIC to compound MIC for Enterococcus faecalis 09-2", "type": "functional", "settings": "not given"}
{"compound": "CC1(CN)CN(c2nc3c(cc2F)c(=O)c(C(=O)O)cn3C2CC2)C/C1=N\\OCF", "note": "(racemic)", "Ratio": 64}
{"test_system": "Staphylococcus epidermidis", "experiment": "Antibacterial activity against methicillin-resistant Staphylococcus epidermidis 10-1 after 18 hrs by two fold serial dilution method", "type": "functional", "settings": "10-1, 18 h", "procedure,_shortened": "(§2)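 Agar two-fold serial dilution in melted Mueller-Hinton agar, 128 to 0.008 μg/mL. Plates inoculated with 10⁴ cfu, incubated 35 °C for 18 h. MIC taken as lowest concentration giving no visible growth on the plate.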", "units": {"MIC": "µg/mL"}}
{"compound": "CC1(CN)CN(c2nc3c(cc2F)c(=O)c(C(=O)O)cn3C2CC2)C/C1=N\\OCF", "note": "(racemic)", "MIC": 1}
{"test_system": "Escherichia coli", "experiment": "Antibacterial activity against Escherichia coli 09-2 after 18 hrs by two fold serial dilution method", "type": "functional", "settings": "09-2, 18 h", "procedure,_shortened": "as §1", "units": {"MIC": "µg/mL"}}
{"compound": "CC1(CN)CN(c2nc3c(cc2F)c(=O)c(C(=O)O)cn3C2CC2)C/C1=N\\OCF", "note": "(racemic)", "MIC": "> 128"}
{"test_system": "Escherichia coli", "experiment": "Antibacterial activity against Escherichia coli 10-2 after 18 hrs by two fold serial dilution method", "type": "functional", "settings": "10-2, 18 h", "procedure,_shortened": "as §1", "units": {"MIC": "µg/mL"}}
{"compound": "CC1(CN)CN(c2nc3c(cc2F)c(=O)c(C(=O)O)cn3C2CC2)C/C1=N\\OCF", "note": "(racemic)", "MIC": 0.125}
{"test_system": "Staphylococcus aureus", "experiment": "Antibacterial activity against methicillin-resistant Staphylococcus aureus 10-3 after 18 hrs by two fold serial dilution method", "type": "functional", "settings": "10-3, 18 h", "procedure,_shortened": "as §2", "units": {"MIC": "µg/mL"}}
{"compound": "CC1(CN)CN(c2nc3c(cc2F)c(=O)c(C(=O)O)cn3C2CC2)C/C1=N\\OCF", "note": "(racemic)", "MIC": 4}
{"test_system": "Staphylococcus aureus", "experiment": "Antibacterial activity against methicillin-sensitive Staphylococcus aureus 10-2 after 18 hrs by two fold serial dilution method", "type": "functional", "settings": "10-2, 18 h", "procedure,_shortened": "as §1", "units": {"MIC": "µg/mL"}}
{"compound": "CC1(CN)CN(c2nc3c(cc2F)c(=O)c(C(=O)O)cn3C2CC2)C/C1=N\\OCF", "note": "(racemic)", "MIC": 1}
{"test_system": "Pseudomonas aeruginosa", "experiment": "Antibacterial activity against Pseudomonas aeruginosa ATCC 27853 after 18 hrs by two fold serial dilution method", "type": "functional", "settings": "ATCC 27853, 18 h", "procedure,_shortened": "as §1", "units": {"MIC": "µg/mL"}}
{"compound": "CC1(CN)CN(c2nc3c(cc2F)c(=O)c(C(=O)O)cn3C2CC2)C/C1=N\\OCF", "note": "(racemic)", "MIC": 0.125}
{"test_system": "Pseudomonas aeruginosa", "experiment": "Antibacterial activity against Pseudomonas aeruginosa 10-2 after 18 hrs by two fold serial dilution method", "type": "functional", "settings": "10-2, 18 h", "procedure,_shortened": "as §1", "units": {"MIC": "µg/mL"}}
{"compound": "CC1(CN)CN(c2nc3c(cc2F)c(=O)c(C(=O)O)cn3C2CC2)C/C1=N\\OCF", "note": "(racemic)", "MIC": 16}
{"test_system": "Streptococcus pneumoniae", "experiment": "Antibacterial activity against Streptococcus pneumoniae 10-1 after 18 hrs by two fold serial dilution method", "type": "functional", "settings": "10-1, 18 h", "procedure,_shortened": "as §1", "units": {"MIC": "µg/mL"}}
{"compound": "CC1(CN)CN(c2nc3c(cc2F)c(=O)c(C(=O)O)cn3C2CC2)C/C1=N\\OCF", "note": "(racemic)", "MIC": 0.5}
{"test_system": "Enterococcus faecalis", "experiment": "Antibacterial activity against Enterococcus faecalis 09-1 after 18 hrs by two fold serial dilution method", "type": "functional", "settings": "09-1, 18 h", "procedure,_shortened": "as §1", "units": {"MIC": "µg/mL"}}
{"compound": "CC1(CN)CN(c2nc3c(cc2F)c(=O)c(C(=O)O)cn3C2CC2)C/C1=N\\OCF", "note": "(racemic)", "MIC": 4}
{"test_system": "Staphylococcus aureus", "experiment": "Ratio of ciprofloxacin MIC to compound MIC for methicillin-resistant Staphylococcus aureus 10-2", "type": "functional", "settings": "not given"}
{"compound": "CC1(CN)CN(c2nc3c(cc2F)c(=O)c(C(=O)O)cn3C2CC2)C/C1=N\\OCF", "note": "(racemic)", "Ratio": 64}
